Screens as filed in PubChem.
Runt-SMMHC FRET: inhibitors of human RUNX1 Runt domain binding to CBFb-SMMHC | Q01196+Q13951 | Cerulean-Runt/Venus-CBFb-SMMHC FRET ratio 530/480, 1 h | inhibition, % at 20 µM | 220,000 compounds, 0.74% hits | AID 1434;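 active = mean inhibition across duplicate retests at 20 µM reaching about 50%, limit read from the data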;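 also: 0% = DMSO wells and 100% = wells with excess untagged CBFb-SMMHC; inhibitors lower the FRET ratio by blocking Runt binding to CBFb-SMMHC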
Hck Nef HTS: human Hck-Nef kinase inhibition; P08631; Recombinant Hck-YEEI plus Nef, Z-Lyte FRET kinase assay; inhibition, % at 20 µM; 220,000 compounds, 0.68% hits;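 active = Hck-Nef kinase inhibition above about 50%, limit read from the data; inactive = inhibition below that limit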;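 also: 0% = DMSO with Hck plus Nef and 100% = Hck alone without Nef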
Target sequence (P08631 whole entry, looked up): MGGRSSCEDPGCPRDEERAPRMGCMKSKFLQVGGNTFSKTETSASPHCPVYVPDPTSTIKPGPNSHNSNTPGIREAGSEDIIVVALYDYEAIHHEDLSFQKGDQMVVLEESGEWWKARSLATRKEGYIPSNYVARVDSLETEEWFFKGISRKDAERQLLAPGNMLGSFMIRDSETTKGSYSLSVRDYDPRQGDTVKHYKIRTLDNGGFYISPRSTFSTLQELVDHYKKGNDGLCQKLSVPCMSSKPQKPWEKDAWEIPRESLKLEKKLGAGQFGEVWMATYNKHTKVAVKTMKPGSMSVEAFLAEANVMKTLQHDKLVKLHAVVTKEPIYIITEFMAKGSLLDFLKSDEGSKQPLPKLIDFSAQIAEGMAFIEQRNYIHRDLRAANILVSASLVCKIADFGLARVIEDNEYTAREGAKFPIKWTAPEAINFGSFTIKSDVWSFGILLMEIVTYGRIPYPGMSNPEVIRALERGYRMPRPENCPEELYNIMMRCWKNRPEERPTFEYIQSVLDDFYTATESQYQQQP
Tb hexokinase: blocks Trypanosoma brucei hexokinase 1 activity | recombinant TbHK1, G6PDH-coupled NADH A340 | inhibition, % at 10 µM | 220,000 compounds, 0.11% hits | AID 1430;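 active = inhibition of 50% or more in the single-dose primary screen; inactive = inhibition below 50%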
Runt-CBFb FRET: inhibitors of human RUNX1 Runt domain binding to CBFb; Q01196+Q13951; Cerulean-Runt/Venus-CBFb FRET ratio 530/480, 1 h; inhibition, % at 20 µM; 220,000 compounds, 0.46% hits; AID 1496;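 active = inhibition over about 50% at 20 µM in the single-dose screen, limit read from the data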;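 also: 0% = DMSO wells and 100% = excess unlabeled CBFb competitor control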
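Reagent – Venus-CBFb binding partner, 100 nM · Assay system – Cerulean-tagged RUNX1 Runt domain (FRET donor) fusion protein · Input – 100 nM per protein · Incubation – two 1 h room-temperature incubations shielded from light · Measured by – FRET fluorescence · Medium – Tris buffer pH 7.5 with salts and BSA · Benchmarks – unlabeled CBFb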
p97 ATPase inh: human p97 ATPase inhibition; P55072; recombinant p97 ATPase, Kinase-Glo ATP luminescence, 3 h; inhibition, % at 8 µM; 220,000 compounds, 0.42% hits; AID 1481; in the data active = inhibition above about 15%;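 also: 0% = DMSO vehicle and 100% = wells lacking enzyme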
RanGTP-Imp inh: disruptors of Ran-importin-beta complex formation – biochemical, FRET, CFP-Ran, YFP-importin-beta, homogeneous, primary screen | cell-free CFP-Ran/YFP-importin-beta FRET ratio | 300,000 compounds, 1.1% hits | inhibition, % (no concentration beside the values);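 active = more than half of the replicate wells show a fall in the fluorescence ratio signal beyond about 16%, limit read from the data, passing the limit was not always enough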;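 also: 0% = DMSO wells and 100% = Ran loaded with GDP instead of GTP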
G6PDH ctr: counter-screen for TbHK1 inhibitors: Leuconostoc G6PDH inhibition; AID 2516; shares compounds with Tb hexokinase; inhibition, % at 10 µM; 210 compounds, 7% hits; purified G6PDH, NADH absorbance, 1 h;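 active = at least 50% inhibition in the glucose-6-phosphate dehydrogenase coupled counterscreen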
TbHK1 confirm: confirmation of Trypanosoma brucei hexokinase 1 inhibitors | inhibition, % at 10 µM | shares compounds with Tb hexokinase | recombinant TbHK1, G6PDH-coupled NADH A340 absorbance | 210 compounds, 10% hits | AID 2560;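 active = inhibition of at least 50% in both of the two screening runs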;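 also: 0% and 100% set by the maximum and minimum signal control wells on each plate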
p97 inh conf: confirmation of human p97 ATPase inhibitors | 760 compounds, 44% hits | shares compounds with p97 ATPase inh | AID 1517 | inhibition, % at 8 µM | recombinant p97 ATPase, Kinase-Glo ATP luminescence;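 active = percent inhibition of p97 ATPase above a set limit, the primary screen's mean plus 3 SD, cut at about 15% in these data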;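 also: 0% = DMSO wells and 100% = wells lacking p97 protein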
RUNX1 CBFb TR: disrupts human RUNX1 Runt domain binding to CBFb; shares compounds with Runt-CBFb FRET; TR-FRET RUNX1 Runt domain-CBFb binding; inhibition, % at 20 µM; 480 compounds, 20% hits; AID 1502; in the data active = inhibition above about 40%
YIC counter: counter-screen YIC FRET for RanGTP-importin-beta inhibitors | AID 435026 | 1,000 compounds, 40% hits | IC50, µM | Purified YIC probe, intramolecular FRET ratio YFP/CFP | shares compounds with RanGTP-Imp inh;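 active = fitted half-maximal inhibitory concentration no more than tenfold above the top dose tested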
Active calls of the source: *; x = not tested or not shown; ! = repeats disagree. Hits are enriched below; roughly 2.1% of the tested compounds scored in any of these assays.

SMILES | Runt-SMMHC FRET | Hck Nef HTS | Tb hexokinase | Runt-CBFb FRET | p97 ATPase inh | RanGTP-Imp inh | p97 inh conf | others
CCC(C)NC(=O)c1c(N)n(CC2CCCO2)c2nc3ccccc3nc12 (stereo not given) | 100* | 42 | -10 | 12 | 29* | 5 | -4
COc1ccc(C(CNC(=O)c2ccc3c(c2)CCC3)N(C)C)cc1 (stereo not given) | x | x | x | x | x | -1 | x
CC(C)(C)P(=O)(NCc1ccccc1)c1ccccc1 (stereo not given) | 0 | 18 | -2 | -1 | 16* | x | 3
CCCCn1c(NC(=O)c2ccc(Br)o2)c(C(=O)OCC)c2nc3ccccc3nc21 | 23 | -14 | -4 | 1 | 17* | x | x
COc1ccc(OC)c(-n2c(O)c(C=NCc3ccc4c(c3)OCO4)c(=O)[nH]c2=O)c1 | -2 | 4 | 55* | -3 | 4 | -1 | x | G6PDH ctr=-2;TbHK1 confirm=5
CCCCn1c(C)c(C(=O)OCC)c2c(CN3CCCC3)c(O)ccc21 | x | x | x | x | x | 1 | x
Cc1ccc(C2(O)CC(C)N(C)CC2C)cc1 (stereo not given) | 2 | 6 | 53* | -3 | -2 | -2 | x | G6PDH ctr=-3;TbHK1 confirm=0
CCC(C)n1c(O)c(C=NCC2CCCO2)c(=O)[nH]c1=S (stereo not given) | 0 | -18 | -87 | 2 | 1 | 3 | x
CCOC(=O)N(c1ccccc1)P1(=S)OCCO1 | 3 | 1 | 14 | 6 | 5 | -6 | x
COCCCn1c(N)c(C(=O)NCc2ccco2)c2nc3ccccc3nc21 | 81* | 43 | -22 | 60* | 37* | 58* | 19* | RUNX1 CBFb TR=34
O=C(c1ccc(Cl)cc1)C1CCCN(Cc2ccc3ncccc3c2)C1 (stereo not given) | -6 | 17 | 6 | 2 | -6 | 2 | x
CCOC(=O)N(c1ccccc1)P1(=S)OCC(C)O1 (stereo not given) | 3 | 4 | 53* | -1 | 0 | -2 | x | G6PDH ctr=-12;TbHK1 confirm=12
COc1ccc(/C=C/C(=O)c2c(O)n(CCC3=CCCCC3)c(=O)[nH]c2=O)cc1OC | -9 | 25 | -19 | -8 | 4 | -1 | x
COCCCn1c(N)c(C(=O)OC(C)COC)c2nc3ccccc3nc21 (stereo not given) | 94* | 37 | -17 | 79* | 15* | 25* | 6 | YIC counter=27*
O=C1NC(=O)C2=Cc3ccc(O)cc3OC2(O)N1 (stereo not given) | 90* | 19 | -18 | 3 | 6 | x | x
COc1ccccc1-n1c(-c2ccc(C)cc2)nc2ccccc2c1=O | x | x | x | x | x | 3 | x
COc1ccc(CCNC(=O)c2c(N)n(CCN3CCOCC3)c3nc4ccccc4nc23)cc1 | 83* | 47 | -32 | 67* | -6 | 69* | x
COc1ccc(N2C(=O)NC(=O)/C(=C/c3ccc4c(c3)Cc3ccccc3-4)C2=O)cc1 | -14 | 87* | -1 | x | -2 | -2 | x
COc1ccc(-c2nc3ccc(C(=O)N4CCC5(CC4)OCCO5)cc3nc2-c2ccc(OC)cc2)cc1 | x | x | x | x | x | 1 | x
N=C1c2ccccc2CN1c1ccc(F)c([N+](=O)[O-])c1 | -1 | 8 | 4 | 0 | 0 | -2 | x
COc1cc(/C=C2\C(=O)NC(=O)N(c3ccccc3)C2=O)cc(OC)c1OC | 1 | 8 | -7 | 1 | 2 | 4 | x
CC(C)(C)OC(=O)c1c(N)n(Cc2ccco2)c2nc3ccccc3nc12 | 59* | 36 | -15 | 71* | 16* | 32* | 5
CCOC(=O)c1c(C)n(Cc2ccco2)c2ccc(O)cc12 | 1 | -8 | 1 | 3 | 2 | 6 | x
NS(=O)(=O)c1ccc(-c2ccc(C=C3C(=O)NC(=O)NC3=O)o2)cc1 | x | x | x | x | x | -2 | x
C=CCN(c1ccc(C(=O)N(CC)CC)cc1)S(C)(=O)=O | 0 | 7 | -1 | -6 | 0 | 0 | x
SMILES | Runt-SMMHC FRET | Hck Nef HTS | Tb hexokinase | Runt-CBFb FRET | p97 ATPase inh | RanGTP-Imp inh | p97 inh conf | others
CN[C@H]1C[C@H]2O[C@@](C)([C@H]1OC)n1c3ccccc3c3c4c(c5c6ccccc6n2c5c31)C(=O)NC4 | -4 | x | -15 | -4 | 15* | -3 | 12
CC(C)c1ccc(N2C(=O)NC(=O)/C(=C/C=C/c3ccco3)C2=O)cc1 | -36 | 7 | 20 | -3 | 16* | 0 | 11
Nc1ncn[nH]1 | x | x | x | x | x | -1 | x
CC(=O)O[C@@]12CO[C@@H]1C[C@H](OC1OCC(O)C(O)C1O)[C@@]1(C)C(=O)[C@H](O)C3=C(C)[C@@H](OC(=O)[C@H](O)[C@@H](NC(=O)c4ccccc4)c4ccccc4)C[C@@](O)([C@@H](OC(=O)c4ccccc4)C12)C3(C)C (stereo not given in full) | x | x | x | x | x | -5 | x
Cc1[nH]n(-c2ccccc2)c(=O)c1C(c1ccc([N+](=O)[O-])cc1)c1c(C)[nH]n(-c2ccccc2)c1=O | -5 | 4 | -12 | 4 | 40* | 3 | 8
CCCCn1c(NS(=O)(=O)c2ccccc2)c(C(=O)OCC)c2nc3ccccc3nc21 | 9 | 14 | 27 | 3 | 21* | 85* | 2
CC(Cc1ccccc1)NC(=O)CCCCC(=O)NC(C)Cc1ccccc1 (stereo not given) | x | x | x | x | x | 0 | x
CCN(CC)C(=O)c1ccc(N2C(=O)C3CC=C(Cl)CC3C2=O)cc1 (stereo not given) | 1 | -1 | -2 | -2 | 16* | -1 | 5
Cc1cc2c(C(C)C)c(O)c(O)c(C=O)c2c(O)c1-c1c(C)cc2c(C(C)C)c(O)c(O)c(C=O)c2c1O | -2 | 102* | 26 | 3 | 21*! | x | 77*
C=CCn1c(O)c(C(CC)=Nc2ccc(N(C)C)cc2)c(=O)[nH]c1=O | 0 | 14 | -5 | 22 | 6 | -2 | x
Cc1nc2ccsc2c(=O)n1-c1ccccc1Cl | x | x | x | x | x | -3 | x
CN(C)CP(=O)(O)CN(C)C=O | -3 | 4 | 51* | -2 | 1 | 0 | x | G6PDH ctr=-6;TbHK1 confirm=3
COc1ccc(CCn2c(O)c(C=NCc3ccc4c(c3)OCO4)c(=O)[nH]c2=O)cc1OC | 4 | 14 | 2 | 0 | 6 | 1 | x
